What was measured:
[1] = Tmax in Sprague-Dawley rat at 3 mg/kg, po by LC-MS/MS analysis; assay type: ADME, organism-based; set-up: dose 3 mg/kg, route oral; settings: in vivo
How it was run: (§1)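 Male Sprague-Dawley rats, n = 4 per group, overnight-fasted. Oral gavage of 3 or 1 mg/kg in 30% PEG400; i.v. arm at 1 mg/kg. Orbital plexus blood taken under ether at 0.083–24 h; plasma deproteinized and assayed by LC-MS/MS. Noncompartmental parameters derived; mean ± SD reported.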

Rattus norvegicus [2] = assay: Antidiabetic activity in Sprague-Dawley rat assessed as urinary glucose excretion at 1 mg/kg, po administered 1 hr prior to glucose challenge measured after 1 to 24 hrs relative to dapagliflozin; assay type: functional, Urine
How it was run: (§2)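 Overnight-fasted Sprague-Dawley rats, n = 3 per group, dosed 1 mg/kg by oral gavage in 30% PEG400; controls received vehicle. Oral glucose (2 g/kg, 10 mL/kg) given 1 h post-dose. Urine collected in metabolic cages at 0–4 and 4–24 h, glucose measured on a biochemistry analyzer. Expressed as % of reference positive control; mean ± SD.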

Rattus norvegicus [3] = assay: Antidiabetic activity in Sprague-Dawley rat assessed as urinary glucose excretion at 1 mg/kg, po administered 1 hr prior to glucose challenge measured after 4 to 24 hrs relative to dapagliflozin; assay type: functional, Urine; how it was run: as §2
Rattus norvegicus [4] = assay: Antidiabetic activity in Sprague-Dawley rat assessed as urinary glucose excretion at 1 mg/kg, po administered 1 hr prior to glucose challenge measured after 1 to 4 hrs relative to dapagliflozin; assay type: functional, Urine; how it was run: as §2
[5] = AUC (0 to infinity) in Sprague-Dawley rat at 3 mg/kg, po by LC-MS/MS analysis; assay type: ADME, organism-based; set-up: time infinity, dose 3 mg/kg, route oral; settings: plasma; how it was run: as §1
[6] = Cmax in Sprague-Dawley rat at 3 mg/kg, po by LC-MS/MS analysis; assay type: ADME, organism-based; set-up: dose 3 mg/kg, route oral; settings: in vivo; how it was run: as §1
[7] = Half life in Sprague-Dawley rat at 3 mg/kg, po by LC-MS/MS analysis; assay type: ADME, organism-based; set-up: dose 3 mg/kg, route oral; settings: in vivo; how it was run: as §1
[8] = molecular target: T1, Sodium/glucose cotransporter 1 (Homo sapiens, UniProt P13866); assay: Inhibition of full length human SGLT1 assessed as methyl-alpha-D-[U-14C]glucopyranoside uptake after 2 hrs by cell-based topcount scintillation counting analysis
T1 sequence (P13866 whole entry): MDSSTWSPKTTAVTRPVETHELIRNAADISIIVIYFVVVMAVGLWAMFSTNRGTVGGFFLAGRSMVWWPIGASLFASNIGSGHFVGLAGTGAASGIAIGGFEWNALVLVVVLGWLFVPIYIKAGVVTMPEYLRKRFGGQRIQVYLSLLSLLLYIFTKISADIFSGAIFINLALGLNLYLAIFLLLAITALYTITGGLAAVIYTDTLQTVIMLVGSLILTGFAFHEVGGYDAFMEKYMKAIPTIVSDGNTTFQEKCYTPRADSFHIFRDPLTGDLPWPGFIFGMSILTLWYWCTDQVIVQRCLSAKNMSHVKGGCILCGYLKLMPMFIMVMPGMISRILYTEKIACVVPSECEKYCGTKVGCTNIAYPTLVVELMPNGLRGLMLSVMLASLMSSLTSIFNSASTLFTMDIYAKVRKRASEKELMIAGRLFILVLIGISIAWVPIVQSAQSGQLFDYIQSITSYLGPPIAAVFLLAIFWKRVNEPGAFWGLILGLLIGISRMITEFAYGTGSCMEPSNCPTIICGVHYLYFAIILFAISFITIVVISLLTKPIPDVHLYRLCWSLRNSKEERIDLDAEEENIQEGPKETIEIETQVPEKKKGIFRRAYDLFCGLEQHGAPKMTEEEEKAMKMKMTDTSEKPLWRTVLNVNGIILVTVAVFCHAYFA

[9] = molecular target: T2, Sodium/glucose cotransporter 2 (Homo sapiens, UniProt P31639); assay: Inhibition of full length human SGLT2 assessed as methyl-alpha-D-[U-14C]glucopyranoside uptake after 1.5 hrs by cell-based topcount scintillation counting analysis
T2 sequence (P31639 whole entry): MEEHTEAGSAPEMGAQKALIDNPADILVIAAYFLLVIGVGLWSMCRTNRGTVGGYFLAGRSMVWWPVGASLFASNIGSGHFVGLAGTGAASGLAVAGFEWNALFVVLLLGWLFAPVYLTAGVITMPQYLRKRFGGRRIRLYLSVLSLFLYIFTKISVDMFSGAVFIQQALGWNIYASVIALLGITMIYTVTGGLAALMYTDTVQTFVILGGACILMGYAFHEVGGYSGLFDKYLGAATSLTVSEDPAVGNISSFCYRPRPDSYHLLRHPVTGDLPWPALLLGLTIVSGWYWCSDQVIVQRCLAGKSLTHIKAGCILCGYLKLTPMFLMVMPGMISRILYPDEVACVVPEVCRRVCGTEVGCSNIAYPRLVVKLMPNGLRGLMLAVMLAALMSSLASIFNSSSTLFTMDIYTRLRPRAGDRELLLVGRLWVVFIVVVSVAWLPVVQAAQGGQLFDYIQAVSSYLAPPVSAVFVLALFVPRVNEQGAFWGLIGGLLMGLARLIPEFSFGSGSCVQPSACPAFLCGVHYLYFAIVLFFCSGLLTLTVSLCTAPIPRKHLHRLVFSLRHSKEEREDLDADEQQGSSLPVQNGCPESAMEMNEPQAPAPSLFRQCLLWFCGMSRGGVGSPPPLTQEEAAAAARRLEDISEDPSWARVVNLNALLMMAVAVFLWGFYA

Canis familiaris [10] = assay: Antidiabetic activity in Beagle dog assessed as urinary glucose excretion at 0.03 mg/kg, po administered 1 hr prior to glucose challenge measured after 1 to 24 hrs relative to dapagliflozin; assay type: functional, Canis lupus familiaris, Urine
How it was run: (§3)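 Overnight-fasted beagle dogs, n = 3 per group, given 0.03 mg/kg orally by gavage in 10% PEG400; vehicle controls received 10% PEG400. Oral glucose (2 g/kg, 5 mL/kg) given 1 h post-dose. Urine collected in metabolic cages at 0–8 and 8–24 h, glucose read on a biochemistry analyzer. Expressed as % of reference positive control; mean ± SD.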

Canis familiaris [11] = assay: Antidiabetic activity in Beagle dog assessed as urinary glucose excretion at 0.03 mg/kg, po administered 1 hr prior to glucose challenge measured after 1 to 8 hrs relative to dapagliflozin; assay type: functional, Canis lupus familiaris, Urine; how it was run: as §3
Canis familiaris [12] = assay: Antidiabetic activity in Beagle dog assessed as urinary glucose excretion at 0.03 mg/kg, po administered 1 hr prior to glucose challenge measured after 8 to 24 hrs relative to dapagliflozin; assay type: functional, Canis lupus familiaris, Urine
How it was run: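 Overnight-fasted beagle dogs, n = 3 per group, given 0.03 mg/kg orally by gavage in 10% PEG400; vehicle controls received 10% PEG400. Oral glucose (2 g/kg, 5 mL/kg) given 1 h post-dose. Expressed as % of reference positive control; mean ± SD.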

| Structure (SMILES) | Tmax [1] | Activity (Rattus norvegicus [2]) | Activity (Rattus norvegicus [3]) | Activity (Rattus norvegicus [4]) | AUC(0-inf) [5] | Cmax [6] | half-life [7] | IC50 [8] | IC50 [9] | Activity (Canis familiaris [10]) | Activity (Canis familiaris [11]) | Activity (Canis familiaris [12]) |
| --- | --- | --- | --- | --- | --- | --- | --- | --- | --- | --- | --- | --- |
| [2H]C([2H])([2H])Oc1ccc(C([2H])([2H])c2cc([C@@H]3O[C@H](CO)[C@@H](O)[C@H](O)[C@H]3O)ccc2Cl)cc1 | 0.75 h | 2100 mg | 1990 mg | 101 mg | 5350 ng·h/mL | 1400 ng/mL | 5.66 h |  |  |  |  |  |
| [2H]C([2H])([2H])Oc1ccc(C([2H])([2H])c2cc([C@]3([2H])O[C@H](CO)[C@@H](O)[C@H](O)[C@H]3O)ccc2Cl)cc1 |  | 1650 mg | 1480 mg | 166 mg |  |  |  | 7 µM | 0.0068 µM |  |  |  |
| [2H]C([2H])([2H])C([2H])([2H])Oc1ccc(Cc2cc([C@@H]3O[C@H](CO)[C@@H](O)[C@H](O)[C@H]3O)ccc2Cl)cc1 |  | 2300 mg | 2150 mg | 145 mg | 22600 ng·h/mL |  |  |  |  | 12000 mg | 3470 mg |  |
| [2H]C([2H])(C)Oc1ccc(Cc2cc([C@@H]3O[C@H](CO)[C@@H](O)[C@H](O)[C@H]3O)ccc2Cl)cc1 |  | 2430 mg | 2310 mg | 119 mg | 20900 ng·h/mL |  |  |  |  |  |  |  |
| [2H][C@@]1(c2ccc(Cl)c(Cc3ccc(OCC)cc3)c2)O[C@H](CO)[C@@H](O)[C@H](O)[C@H]1O |  | 2650 mg | 2460 mg | 193 mg |  |  |  |  |  | 12700 mg | 3760 mg | 8910 mg |
